Measured values: ChEMBL document CHEMBL4024772, “Aniline-Based Inhibitors of Influenza H1N1 Virus Acting on Hemagglutinin-Mediated Fusion” (J Med Chem, 2018)
Active and inactive are the calls of the source. No cut-off for these calls is given here.

Experiments:
[1] = Antiviral activity against Influenza A virus (A/Virginia/ATCC3/2009(H1N1)) infected in MDCK cells assessed as inhibition of virus-induced cytopathicity after 72 hrs by microscopic method; type: functional, cell-based, Influenza A virus (A/Virginia/03/2009(H1N1))
Summary of the method: (§1)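 MDCK cells infected with influenza virus; viral cytopathic effect scored microscopically at 3 days post infection and confirmed by colorimetric formazan-based MTS viability assay. EC50 is the concentration giving 50% inhibition of viral cytopathicity. For A/HK/7/87 (H3N2) and B/HongKong/5/1972, the highest tested concentration was 100 μM.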

[2] = Antiviral activity against Influenza A virus (A/Virginia/ATCC3/2009(H1N1)) infected in MDCK cells assessed as inhibition of virus-induced cytopathicity after 72 hrs by MTS assay; type: functional, cell-based, Influenza A virus (A/Virginia/03/2009(H1N1)); summary of the method: as §1
[3] = Cytotoxicity against MDCK cells assessed as decrease in cell viability after 72 hrs by MTS assay; type: cell-based, Canis lupus familiaris; settings: dog
Summary of the method: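 Uninfected MDCK cells exposed to compound alongside the antiviral assay. Viability was read by colorimetric formazan-based MTS assay, and CC50 is the concentration giving 50% cytotoxicity.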

Influenza A virus [4] = assay: Antiviral activity against Influenza A virus (A/Puerto Rico/8/34(H1N1)) infected in MDCK cells assessed as inhibition of virus-induced cytopathicity after 72 hrs by microscopic method; type: functional, cell-based; settings: A/Puerto Rico/8/1934(H1N1); summary of the method: as §1
[5] = tested on: Influenza A virus (A/Hong Kong/7/1987(H3N2)); assay: Antiviral activity against Influenza A virus (A/Hong Kong/7/1987(H3N2)) infected in MDCK cells assessed as inhibition of virus-induced cytopathicity at 100 uM after 72 hrs; type: functional, cell-based; summary of the method: as §1
[6] = Cytotoxicity against MDCK cells assessed as effect on cell morphology after 72 hrs by microscopic method; type: cell-based, Canis lupus familiaris; settings: dog
Summary of the method: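 MDCK cells examined microscopically alongside the antiviral assay. MCC is the minimum compound concentration causing a microscopically detectable alteration of normal cell morphology.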

Influenza B virus = assay: Antiviral activity against Influenza B virus (B/Hong Kong/05/1972) infected in MDCK cells assessed as inhibition of virus-induced cytopathicity at 100 uM after 72 hrs; type: functional, cell-based; summary of the method: as §1
Influenza A virus [7] = assay: Antiviral activity against Influenza A virus (A/Puerto Rico/8/34(H1N1)) infected in MDCK cells assessed as inhibition of virus-induced cytopathicity after 72 hrs by MTS assay; type: functional, cell-based; settings: A/Puerto Rico/8/1934(H1N1); summary of the method: as §1
[8] = tested on: Vesicular stomatitis virus; assay: Antiviral activity against Vesicular stomatitis virus assessed as inhibition of virus-induced cytopathicity after 3 to 6 days by cell-based microscopic method; type: functional

Row | SMILES | EC50 [1] | EC50 [2] | CC50 at 72 h [3] | EC50 (Influenza A virus [4]) | inhibition [5] | MCC at 72 h [6] | inhibition (Influenza B virus) | EC50 (Influenza A virus [7]) | EC50 [8]
1 | CCc1ccccc1NCC12CC3CC(CC(C3)C1)C2 | 0.19 µM | 0.15 µM | 0.87 µM | > 100 µM | inactive | 2 µM | inactive | > 100 µM | 
2 | CC(C)c1ccccc1OCCN1CCCCCC1 | 2.6 µM | 2 µM | 26 µM | > 100 µM | inactive | 20 µM | inactive | > 100 µM | 45 µM
3 | NC12CC3CC(CC(C3)C1)C2 [AMANTADINE] | > 500 µM | > 500 µM | > 500 µM | 85 µM |  | > 500 µM |  | 178 µM | 
4 | FC(F)(F)c1ccccc1NCCN1CCCCCC1 | ≤ 0.8 µM | < 0.8 µM | 11 µM | > 100 µM | inactive | 20 µM | inactive | > 100 µM | 
5 | COc1ccccc1NCCN1CCCCC1 | 32 µM | 8.3 µM | > 100 µM | > 100 µM | inactive | > 100 µM | inactive | > 100 µM | 
6 | Brc1ccccc1NCCN1CCCCC1 | 45 µM | 47 µM | > 100 µM | 45 µM | inactive | > 100 µM | inactive | 48 µM | 
7 | CC(C)c1ccccc1NCCC12CC3CC(CC(C3)C1)C2 | < 0.8 µM | < 0.8 µM | 1.6 µM | > 100 µM | inactive | 4 µM | inactive | > 100 µM | 
8 | CC(C)c1ccccc1OCCN1CCCCC1 | 0.89 µM | 1 µM | > 100 µM | 30 µM | inactive | ≥ 100 µM | inactive | 15 µM | 
9 | FC(F)(F)c1cc(Cl)cc(NCC23CC4CC(CC(C4)C2)C3)c1 |  |  |  |  |  |  |  |  | 12 µM
10 | Fc1cc(NCC23CC4CC(CC(C4)C2)C3)cc(C(F)(F)F)c1 |  |  |  |  |  |  |  |  | 12 µM
11 | CC(C)c1ccccc1NCC12CC3CC(CC(C3)C1)C2 | 0.8 µM | < 0.8 µM | 3.4 µM | > 100 µM | inactive | 4 µM | inactive | > 100 µM | 
12 | FC(F)(F)c1ccccc1NCCN1CCCCC1 | 5.4 µM | 2.6 µM | 61 µM | 15 µM | inactive | 100 µM | inactive | 10 µM | 
13 | CC(C)c1ccccc1NCCN1CCCC1 | 17 µM | 8 µM | > 100 µM | 23 µM | inactive | > 100 µM | inactive | 39 µM | 
14 | NC(=O)c1ncn([C@@H]2O[C@H](CO)[C@@H](O)[C@H]2O)n1 [RIBAVIRIN] | 12 µM | 9.8 µM | > 100 µM | 16 µM |  | ≥ 100 µM |  | 45 µM | 
